The values below come from ChEMBL document CHEMBL1158629, “Synthesis, in vitro and in vivo evaluation of [11C]MMTP: a potential PET ligand for mGluR1 receptors” (Bioorg Med Chem Lett, 2010).

What all share (type): ADME, organism-based
Data set [1] is described as follows: Ratio of drug uptake in putamen to cerebellum of baboon brain at 5 +/- 0.5 mCi, iv after 35 mins. To be noted: papio hamadryas, in vivo. In short, it runs like this:
(§1)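 Fasted baboons were immobilized with ketamine (10 mg/kg, i.m.) and maintained on 1.5~2.0 % isoflurane via endotracheal tube. Core temperature was held at 37°C on a heated water blanket during PET scanning.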

The nature of data set [2]: Ratio of drug uptake in caudate to cerebellum of baboon brain at 5 +/- 0.5 mCi, iv after 35 mins. To be noted: papio hamadryas, in vivo. In outline: as §1
Data set [3] in a line: Ratio of drug uptake in amygdala to cerebellum of baboon brain at 5 +/- 0.5 mCi, iv after 85 mins. To be noted: papio hamadryas, in vivo. In outline: as §1
Data set [4] can be described thus: Ratio of drug uptake in hippocampus to cerebellum of baboon brain at 5 +/- 0.5 mCi, iv after 35 mins. To be noted: papio hamadryas, in vivo. In short, it runs like this: as §1
The nature of data set [5]: Ratio of drug uptake in hippocampus to cerebellum of baboon brain at 5 +/- 0.5 mCi, iv after 85 mins. Conditions: papio hamadryas, in vivo. In outline: as §1
The nature of data set [6]: Ratio of drug uptake in amygdala to cerebellum of baboon brain at 5 +/- 0.5 mCi, iv after 35 mins. To be noted: papio hamadryas, in vivo. In short, it runs like this:
as §1

Data set [7] is described as follows: Metabolic stability in baboon brain assessed as compound remaining at 5 +/- 0.5 mCi, iv after 90 mins. Conditions: papio hamadryas, in vivo, 1.5 h.
The nature of data set [8]: Ratio of drug uptake in caudate to cerebellum of baboon brain at 5 +/- 0.5 mCi, iv after 85 mins. Conditions: papio hamadryas, in vivo. In outline:
as §1

Data set [9] is described as follows: Ratio of drug uptake in putamen to cerebellum of baboon brain at 5 +/- 0.5 mCi, iv after 85 mins. To be noted: papio hamadryas, in vivo. In short, it runs like this:
as §1

Data set [10] in a line: Ratio of drug uptake in frontal cortex to cerebellum of baboon brain at 5 +/- 0.5 mCi, iv after 85 mins. To be noted: papio hamadryas, in vivo. In short, it runs like this:
as §1

The nature of data set [11]: Ratio of drug uptake in caudate to cerebellum of baboon brain at 5 +/- 0.5 mCi, iv after 65 mins. To be noted: papio hamadryas, in vivo, pooled result: one value given for 5 cell lines, strains, targets or settings. In short, it runs like this: as §1
A short description of data set [12]: Ratio of drug uptake in frontal cortex to cerebellum of baboon brain at 5 +/- 0.5 mCi, iv after 35 mins. To be noted: papio hamadryas, in vivo. In outline:
as §1

Data set [13] can be described thus: Metabolic stability in baboon brain assessed as compound remaining at 5 +/- 0.5 mCi, iv after 30 mins. Conditions: papio hamadryas, in vivo, 0.5 h.

Molecules are shown by their SMILES.

On to `CN(C)c1ccnc2sc3c(=O)n(-c4ccc(O[11CH3])cc4)cnc3c12`, for which the Ratio was determined as 2 in [1]; 2 in data set [2]; 1.6 in data set [3]; 2 in data set [4]; 1.6 in [5]; 2 in [6]. Moreover, the Ratio in [8] is reported as 1.6; in [9], 1.6; in [10], 1.6; in [11], 1.65; in data set [12], 2. In addition, the values for the Stability in data set [7] and in [13] were 30% and 45%, respectively.
